According to ChEMBL document CHEMBL4665801, “Pyrazole-Based Lactate Dehydrogenase Inhibitors with Optimized Cell Activity and Pharmacokinetic Properties” (J Med Chem, 2020):
The source made the active and inactive calls. Unless noted, the rule behind the calls is not given here.

What was measured:
[1] = molecular target: T1, L-lactate dehydrogenase A chain (Homo sapiens, UniProt P00338); assay: Inhibition of LDHA in human A673 cells assessed as decrease in extracellular acidification rate at 0.5 to 5 uM preincubated for 1 hr followed by glucose/oligomycin/2-DG addition at 48 mins by seahorse XF GST based assay; assay type: cell-based; conditions: dose microM 0.5-5, time 108.0 min
In short: (§1)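 A673 cells in DMEM with 10% FBS were plated 24 h ahead, then switched to Seahorse basic DMEM with 2 mM glutamine, pH 7.4, and held 1 h at 37 °C without CO2. ECAR was recorded after inhibitor injection at increasing concentrations. At 48 min, glucose (10 mM final), oligomycin (1 μg/mL final) and 2-DG (50 mM final) were injected in sequence.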

[2] = molecular target: T1, L-lactate dehydrogenase A chain; assay: Binding affinity to human His-tagged LDHA by SPR analysis
In short: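 SPR on a Mass-1 instrument gave K_D and k_off. Residence time τ was calculated as 1/k_off (s⁻¹).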

[3] = Protein binding in mouse plasma assessed as free fraction; assay type: ADME, cell-free
[4] = Half life in rat liver cytoplasm; assay type: ADME, subcellular
[5] = Half life in rat liver microsomes at 1 uM in presence of NADPH by LC-MS/MS; assay type: ADME, Microsome
[6] = molecular target: T1, L-lactate dehydrogenase A chain; assay: Inhibition of LDHA in human A673 cells assessed as decrease in lactate production incubated for 2 hrs by lactate oxidase-coupled fluorescence based assay; assay type: cell-based
[7] = In vivo inhibition of LDH in human A673 cells xenografted athymic nude CrTac:NCr-Foxn1nu mouse assessed as reduction in tumor LDH activity at 50 mg/kg, iv after 6 hrs by UV-VIS spectrometric method relative to control; assay type: functional
In short: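 Female athymic nude mice carried SQ A673 flank xenografts (2 million cells) and received a single IV dose of 50 mg/kg in PBS-based vehicle. Four mice per time point were sacrificed at 1, 3, 6 and 24 h. Frozen tumor (10–50 mg) was pulverized and lysed in PBS pH 7.4 with 0.1% Triton X-100 on ice for 1 h. Cleared lysate (10–20 μg) was assayed with 10 mM pyruvate and 0.3 mM final NADH, reading NADH oxidation at 340 nm at 37 °C.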

[8] = Kinetic aqueous solubility of the compound in pH 7.4 PBS buffer at 150 uM measured after 6 hrs by shake flask method; assay type: physicochemical; conditions: read-out: Kinetic_solubility
In short: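 μSOL kinetic solubility. 10 mM DMSO stocks were diluted with 1-propanol cosolvent to 150 μM final in aqueous pH 7.4 and equilibrated 6 h at room temperature. After filtration, filtrate concentration was read by UV absorbance against a 17 μM reference.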

[9] = Volume of distribution at steady state in CD-1 mouse at 10 mg/kg, iv and measured up to 24 hrs by LC/MS-MS analysis; assay type: ADME, organism-based; conditions: in vivo
In short: (§2)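 Male CD1 mice, about 6–8 weeks old and 20–30 g, received 10 mg/kg IV in 0.1 M NaOH in PBS adjusted to pH 7–8.5, made fresh on the day of dosing. Three mice per cohort. Blood was taken from the dorsal metatarsal vein at 5, 15, 30 min and 1, 2, 4, 8, 12, 24 h into heparin tubes. Plasma was spun at 4 °C, stored at –75 °C and analysed by LC–MS/MS. For IV dosing Cmax = C0.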

[10] = Metabolic stability in dog hepatocytes; assay type: ADME, cell-based, Canis lupus familiaris, Hepatocyte
[11] = molecular target: T1, L-lactate dehydrogenase A chain; assay: Inhibition of GS[HiBiT]GS-tagged LDHA (unknown origin) expressed in HEK-293T cells measured after 1 hr by […]; assay type: cell-based
In short: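 HEK293T cells were transiently transfected for 24 h with CMV-driven LDHA carrying a C-terminal GS[HiBiT]GS tag, then reseeded at 2500 cells/well in DPBS with Ca/Mg and 1 g/L glucose. […] Cells were lysed with NP40, and 11S (100 nM final) plus furimazine was added.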

[12] = AUClast in CD-1 mouse at 10 mg/kg, iv and measured up to 24 hrs by LC/MS-MS analysis; assay type: ADME, organism-based; design: route intravenous, dose 10 mg/kg, time <=24; conditions: in vivo; in short: as §2
[13] = Permeability of compound at pH 7.4 incubated for 30 mins by PAMPA; assay type: ADME; conditions: pH 7.4, 0.5 h
In short: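 Stirred double-sink PAMPA with GI-tract lipid/dodecane membrane, pH 7.4 on both sides. Compound was diluted from 10 mM DMSO stock to 0.05 mM (0.5% DMSO final), with 30 min permeation at room temperature. Donor and acceptor were read by UV. Results in 10⁻⁶ cm/s.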

[14] = Half life in human liver microsomes at 1 uM in presence of NADPH by LC-MS/MS; assay type: ADME, Microsome
In short: (§3)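 Time-course stability in human or mouse liver microsomes, or mouse hepatocytes, in the presence of NADPH and UDPGA. Parent compound was monitored at five time points to derive T1/2.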

[15] = molecular target: T1, L-lactate dehydrogenase A chain; assay: Inhibition of LDHA in human MIA PaCa-2 cells assessed as decrease in lactate production incubated for 2 hrs by lactate oxidase-coupled fluorescence based assay; assay type: cell-based
[16] = Metabolic stability in mouse hepatocytes; assay type: ADME, cell-based, Hepatocyte; in short: as §3
[17] = Permeability of compound at pH 7.4 […] incubated for 1 hr by PAMPA-BBB assay; assay type: ADME; conditions: pH 7.4, 1 h
In short: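 Double-sink PAMPA with 10% porcine brain lipid extract in phospholipid/alkane membrane. 10 mM DMSO stocks were diluted to 0.05 mM at pH 7.4 and stirred 1 h at room temperature. Donor and acceptor were quantified by UV against reference and blank. Results in 10⁻⁶ cm/s.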

[18] = Metabolic stability in rat hepatocytes; assay type: ADME, cell-based, Hepatocyte
[19] = system: A673; assay: Cytotoxicity against human A673 cells assessed as reduction in cell viability after 48 hrs by CellTiter-Glo assay; assay type: functional, cell-based; conditions: A673, 48 h
[20] = Half life in human liver cytoplasm; assay type: ADME, subcellular
[21] = system: MIA PaCa-2; assay: Cytotoxicity against human MIA PaCa-2 cells assessed as reduction in cell viability after 48 hrs by CellTiter-Glo assay; assay type: functional, cell-based; conditions: MIA PaCa-2, 48 h
[22] = molecular target: Voltage-gated inwardly rectifying potassium channel KCNH2 (Homo sapiens, UniProt Q12809); assay: Inhibition of human ERG by patch clamp method; conditions: dose >10 µM
Chain of Voltage-gated inwardly rectifying potassium channel KCNH2 (Q12809 whole entry): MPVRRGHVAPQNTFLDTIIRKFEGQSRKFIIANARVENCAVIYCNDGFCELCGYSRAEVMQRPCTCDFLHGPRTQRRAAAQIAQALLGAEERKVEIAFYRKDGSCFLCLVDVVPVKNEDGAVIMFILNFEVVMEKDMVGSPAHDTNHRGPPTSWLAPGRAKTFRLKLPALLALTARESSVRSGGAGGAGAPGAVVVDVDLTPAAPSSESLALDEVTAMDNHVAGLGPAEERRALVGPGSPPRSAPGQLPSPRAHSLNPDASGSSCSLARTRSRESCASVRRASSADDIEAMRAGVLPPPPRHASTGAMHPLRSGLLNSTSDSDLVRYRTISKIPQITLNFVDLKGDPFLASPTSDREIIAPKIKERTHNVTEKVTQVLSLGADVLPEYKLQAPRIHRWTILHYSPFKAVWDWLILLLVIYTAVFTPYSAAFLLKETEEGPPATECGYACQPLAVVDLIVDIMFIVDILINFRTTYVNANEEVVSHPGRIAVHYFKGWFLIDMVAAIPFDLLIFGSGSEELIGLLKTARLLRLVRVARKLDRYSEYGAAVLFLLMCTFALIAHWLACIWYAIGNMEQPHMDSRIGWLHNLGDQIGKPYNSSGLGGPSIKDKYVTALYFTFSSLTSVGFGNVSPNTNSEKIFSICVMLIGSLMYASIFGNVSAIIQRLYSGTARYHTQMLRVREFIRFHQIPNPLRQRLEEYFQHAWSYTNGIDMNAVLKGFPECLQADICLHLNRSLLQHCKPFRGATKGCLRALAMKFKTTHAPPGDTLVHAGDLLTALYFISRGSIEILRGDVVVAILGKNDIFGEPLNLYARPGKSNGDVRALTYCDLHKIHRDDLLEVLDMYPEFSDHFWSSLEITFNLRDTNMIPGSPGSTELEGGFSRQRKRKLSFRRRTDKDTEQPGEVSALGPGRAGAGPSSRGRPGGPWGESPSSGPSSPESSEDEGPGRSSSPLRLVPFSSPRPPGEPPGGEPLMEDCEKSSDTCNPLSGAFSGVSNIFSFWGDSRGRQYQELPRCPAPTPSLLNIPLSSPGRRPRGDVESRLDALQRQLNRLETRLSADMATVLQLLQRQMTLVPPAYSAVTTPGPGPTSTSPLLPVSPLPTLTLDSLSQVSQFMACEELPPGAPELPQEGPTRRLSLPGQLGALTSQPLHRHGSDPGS

[23] = molecular target: T1, L-lactate dehydrogenase A chain; assay: Inhibition of recombinant human LDHA using sodium pyruvate as substrate preincubated for 5 mins followed by diaphorase/resazurin addition and measured after 20 mins by fluorescence based assay
[24] = molecular target: L-lactate dehydrogenase B chain (Homo sapiens) (UniProt P07195); assay: Inhibition of recombinant human LDHB using sodium pyruvate as substrate preincubated for 5 mins followed by diaphorase/resazurin addition and measured after 20 mins by fluorescence based assay
Chain of L-lactate dehydrogenase B chain (Homo sapiens) (P07195 2-334 limits assumed): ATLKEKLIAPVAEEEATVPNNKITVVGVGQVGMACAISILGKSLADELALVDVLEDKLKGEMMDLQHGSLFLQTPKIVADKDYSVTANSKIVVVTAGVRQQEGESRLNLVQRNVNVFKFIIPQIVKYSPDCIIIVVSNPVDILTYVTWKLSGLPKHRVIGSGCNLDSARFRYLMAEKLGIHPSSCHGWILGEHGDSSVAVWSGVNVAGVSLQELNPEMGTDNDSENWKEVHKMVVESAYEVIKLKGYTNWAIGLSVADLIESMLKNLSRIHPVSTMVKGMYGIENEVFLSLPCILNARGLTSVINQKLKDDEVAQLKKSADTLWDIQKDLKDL

[25] = organism: Sus scrofa; assay: Inhibition of porcine heart MDH using malic acid as substrate preincubated for 10 mins followed by substrate addition and measured after 5 mins by resazurin based fluorescence based assay; conditions: time 15.0 min
[26] = Half life in mouse liver cytoplasm; assay type: ADME, subcellular
[27] = organism: Homo sapiens; assay: Inhibition of LDH in human A673 cells assessed as decrease in extracellular acidification rate at 0.5 to 5 uM preincubated for 1 hr followed by subsequent injections of glucose/oligomycin at 48 mins by seahorse XF GST based assay; assay type: cell-based; conditions: dose microM 0.5-5, time 108.0 min; in short: as §1
[28] = Cmax in CD-1 mouse at 10 mg/kg, iv and measured up to 24 hrs by LC/MS-MS analysis; assay type: ADME, organism-based; design: route intravenous, dose 10 mg/kg, time <=24; conditions: in vivo; in short: as §2
[29] = Half life in mouse liver microsomes at 1 uM in presence of NADPH by LC-MS/MS; assay type: ADME, Microsome; in short: as §3

SMILES	inhibition [1]	Kd [2] [nM]	Fu [3] [%]	half-life [4] [h]	half-life at 1 µM [5] [h]	IC50 [6] [nM]	inhibition in vivo at 50 mg/kg [7] [%]	solubility kinetic at 6 h, 150 µM [8] [µg/mL]	Vdss [9] [L/kg]	half-life [10] [h]	IC50 [11] [nM]	AUClast [12] [ng·h/mL]	permeability [13]	half-life at 1 µM [14] [h]	IC50 [15] [nM]	half-life [16] [h]	permeability [17]	half-life [18] [h]	IC50 [19] [nM]	half-life [20] [h]	further results
Cc1ccc(C#Cc2cc(-c3nn(-c4nc(C(=O)O)cs4)c(CC4CC4)c3Cc3ccc(S(N)(=O)=O)c(F)c3)ccc2F)s1	Active	0.0667	0.7	> 2	> 2	873	60	> 70	1.79	> 2.5	106	10570	10.4 10^-6 cm/s	> 2	403	> 2.5	16 10^-6 cm/s	> 2.5	119	> 2	IC50 [21]: 257 nM; INH [22]: > 10 µM; IC50 [23]: 57 nM; inhibition [24]: Active; inhibition [25]: inactive; half-life [26]: > 2 h; inhibition [27]: inactive; Cmax [28]: 41800 ng/mL; half-life at 1 µM [29]: > 2 h
Cc1ccc(C#Cc2cccc(-c3nn(-c4nc(C(=O)O)cs4)c(CC4CC4)c3Cc3ccc(S(N)(=O)=O)c(F)c3)c2)s1	Active	0.0634	4.4	> 2	> 2	760	80	> 70	1.7	> 2.5	119	16530	2.2 10^-6 cm/s	> 2	367	> 2.5	9.6 10^-6 cm/s	> 2.5	105	> 2	IC50 [21]: 347 nM; INH [22]: > 10 µM; IC50 [23]: 40 nM; inhibition [24]: Active; inhibition [25]: inactive; half-life [26]: > 2 h; inhibition [27]: inactive; Cmax [28]: 33800 ng/mL; half-life at 1 µM [29]: > 2 h
